Screening results as filed in PubChem BioAssay.
Sampled rows, rich in hits. Any-hit rate of the full collection: about 5.7%.
Mdm2-MdmX inh: inhibitors of human Mdm2-MdmX association, primary screen, cell-based, luminescence, split luciferase, SaOS-2, uHTS; Protein Mdm4 (Homo sapiens) + E3 ubiquitin-protein ligase Mdm2 (Homo sapiens), …; SaOS-2 split-luciferase Mdm2/MdmX complementation; inhibition, % at 8 µM; hit rate 3% among 330,000;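 active means inhibition of at least 50% at 8 µM in the primary screen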
SKKanGAS inh: S. pyogenes SKKanGAS growth inhibitors in kanamycin, primary screen, streptokinase expression inhibitor project, SKKanGAS strain, BacTiter-Glo luminescence | 6 h | inhibition, % at 7.5 µM | hit rate 1.3% among 300,000 | AID 1662, 2009;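 active means mean replicate score, as percent of positive control median, at least 50; inconclusive means mean below 50 but one replicate at or above 50; inactive means mean and every replicate below 50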;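 further: strain carries kanamycin resistance gene driven by streptokinase promoter and grows in 40 µg/ml kanamycin; loss of luminescence reflects streptokinase promoter inhibition or plain growth inhibition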
T cruzi inh: inhibitors of intracellular T. cruzi growth, primary screen, luminescence, NIH3T3 host cells. T. cruzi beta-gal in NIH3T3, 90 h. inhibition, % (concentration not given with the values). hit rate 1.4% among 300,000. AID 1885, 2009;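 active means mean inhibition across valid replicates above about 55%, limit read from the data; inconclusive means mean below that limit but half or more replicates reach it; inactive means mean below it, under half of replicates reach it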;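 further: signal also drops with host cell toxicity which is not excluded here; higher percent means less beta-gal luminescence so fewer parasites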
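System: NIH/3T3 fibroblasts plus reporter T. cruzi. Medium: DMEM plus 2% FBS. Probe or stimulus: 5000 reporter trypomastigotes per well. Compound: single 50 nL compound addition per well in DMSO. Incubation: co-culture of at least 90 h after 3 h attachment. Detection: GalScreen β-gal luminescence, detergent lysis, 60 min. Evaluation: parasite load inhibition, %.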
Beta apoptosis: inhibitors of cytokine-induced beta cell apoptosis, primary screen, luminescence | hit rate 0.8% among 300,000 | protection from apoptosis, % (no concentration beside the values) | INS-1E cytokine-induced death, ATP luminescence, 48 h; percent of positive-control rescue, neutral wells zero | AID 435005, 2010;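 active means Every replicate reaches about 75%, or at least half do and their mean reaches it too, limit read from the data; inconclusive means At least half of replicates reach the limit but their mean does not; inactive means Under half of replicates reach the limit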;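 further: higher means more ATP so stronger rescue from cytokine killing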
Calb FLC: C. albicans growth inhibition with fluconazole, primary screen, CaCi-2 strain, Alamar Blue fluorescence | growth inhibition, % (test concentration not listed) | hit rate 0.57% among 300,000 | C. albicans CaCi-2 (fluconazole-resistant clinical isolate) + fluconazole, 48 h;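 active means growth inhibition above about 58% in most replicates, limit read from the data, passing the limit was not always enough; inconclusive means exactly half the replicates above a set limit; inactive means most replicates below a set limit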;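 further: all wells also contain fluconazole at 8 µg/ml as a sub-toxic cotreatment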
CSC inhib: cancer stem cell viability inhibitors, primary screen, luminescence; inhibition, % at 7.5 µM; hit rate 1.1% among 300,000; cancer stem cell-like cells viability; in the data active means inhibition above about 75%; inconclusive means no clear call, values can overlap the other calls; tested in HMLE shEcad cells
Mdm2-MdmX conf: Mdm2-MdmX complex disruptors, retested hits, confirmation, luminescence, single concentration; hit rate 55% among 10,000; inhibition, % at 8 µM; shares compounds with Mdm2-MdmX inh; Mdm2-MdmX binding, luminescent assay; in the data active means inhibition above about 40%
Full FLuc ctr: full-length luciferase signal inhibition, confirmation, counter-screen for Mdm2/MdmX interaction inhibitor project, cell-based, single concentration, SaOS-2 | inhibition, % at 8 µM | SaOS-2 full-length luciferase counterscreen, luminescence | hit rate 77% among 6,200 | shares compounds with Mdm2-MdmX inh | AID 504607, 2011;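 active means mean inhibition at 8 µM reaching about 37%, which flags the compound as non-specific, limit read from the data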;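 further: p53-null SaOS-2 cells with luciferase driven by a doxycycline-inducible promoter; compound on cells about two nights before reading with doxycycline added after day one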
Large screens that a line does not name were inactive (follow-up assays come after a bar, where shown).

NC(=S)NNC(=O)Nc1cccc(Cl)c1	none
CCN1C(=O)CC(c2ccc(OC(C)C)cc2)C1=O (stereo not drawn)	none
Cc1cc(C)n2nc(SCC(=O)Nc3ccc(F)cc3[N+](=O)[O-])nc2n1	none (no result: SKKanGAS inh, T cruzi inh, Calb FLC)
COc1ccc(-c2c(-c3cc(OC)cc(OC)c3)n(C)c3ccc(-c4ccc(S(N)(=O)=O)cc4)cc23)cc1	Mdm2-MdmX inh 57 (no result: SKKanGAS inh, T cruzi inh, Calb FLC) | Mdm2-MdmX conf inactive | Full FLuc ctr 80
C=CC[C@H](CC(=O)N(CCO)Cc1ccccc1)C(=O)N[C@@H](C)COC(=O)[C@@H](CC=C)Cc1ccc(F)cc1	none (no result: SKKanGAS inh, T cruzi inh, Calb FLC)
Cc1cc(C(C)(C)C)cc(C)c1C[n+]1ccc2ccccc2c1	Mdm2-MdmX inh 51, Beta apoptosis 111 | Mdm2-MdmX conf inactive
CCC[C@H]1NC(=O)[C@H](C)N(C)C(=O)C(C)(C)C(=O)C(C)NC(=O)[C@H](Cc2ccc(OC)cc2)N(C)C(=O)[C@H](C(C)C)N(C)C(=O)CNC(=O)[C@H](CC(C)C)N(C)C(=O)CNC(=O)[C@H]([C@@H](C)CC)OC(=O)[C@H]1C (stereo partly drawn)	Mdm2-MdmX inh 93.7 (no result: SKKanGAS inh, T cruzi inh, Beta apoptosis, Calb FLC, CSC inhib) | Mdm2-MdmX conf 91.0 | Full FLuc ctr inactive
COc1ccc2c(c1[N+](=O)[O-])CCC/C2=N/OC(=O)c1cccc2ccccc12	Mdm2-MdmX inh 51.9 | Mdm2-MdmX conf inactive
Cc1ccc(C(c2cc(Cl)c3cccnc3c2O)N2CCN(C)CC2)cc1 (stereo not drawn)	Mdm2-MdmX inh 68.8, SKKanGAS inh 51.0, Calb FLC 87.8, CSC inhib 115.2 | Mdm2-MdmX conf 57.1 | Full FLuc ctr inactive
CCC1CCc2sc(C(=O)NCC(c3ccccc3OC)N3CCCC3)cc2C1 (stereo not drawn)	Mdm2-MdmX inh 75.1 (no result: SKKanGAS inh, T cruzi inh, Calb FLC) | Mdm2-MdmX conf inactive
CN(C(=O)c1ccccc1Cl)c1ccccc1C(=O)NCCc1ccccc1	none
COc1ccc(C(=O)C(CN2CCCC2)c2ccccc2)cc1 (stereo not drawn)	Mdm2-MdmX inh 99, Calb FLC 80, CSC inhib 86 | Mdm2-MdmX conf 64 | Full FLuc ctr inactive
Cn1cc(C(=O)N/N=C/c2ccc3c(c2)OCO3)c2ccccc21	Mdm2-MdmX inh 66 | Mdm2-MdmX conf 44 | Full FLuc ctr 64
O=C(/C=C/c1ccc(Cl)c([N+](=O)[O-])c1)Nc1ccc(NC(=O)c2ccco2)cc1	none (no result: Mdm2-MdmX inh, Beta apoptosis, CSC inhib)
COc1cccc(CC2(CO)CCCN(Cc3[nH]c4ccc(C)cc4c3C)C2)c1 (stereo not drawn)	Mdm2-MdmX inh 63 | Mdm2-MdmX conf inactive
COc1ncnc2c1sc1nc(-c3ccccc3)c3c(c12)CCCC3	none
COc1cccc(-c2nnc3n2N=C(C(C)(C)C)CS3)c1	Mdm2-MdmX inh 85 | Mdm2-MdmX conf 99 | Full FLuc ctr 51
O=C(CN1CCN(Cc2ccc3c(c2)OCO3)CC1)Nc1ccc(N2CCOCC2)cc1	none
CCN1C(=O)C(=O)c2cc(C)ccc21	none (no result: SKKanGAS inh, T cruzi inh, Calb FLC, CSC inhib)
CCC(O)(c1ccc(OC)cc1)C(CN1CCOCC1)c1ccccc1 (stereo not drawn)	none (no result: SKKanGAS inh)
Oc1ccc2ccccc2c1/C=N/c1nccs1	Calb FLC inconclusive
Cc1ccccc1-c1cc(C(=O)NCc2cccc(C(F)(F)F)c2)n(CC2CC(c3cccnc3)=NO2)n1 (stereo not drawn)	none (no result: SKKanGAS inh, T cruzi inh, Calb FLC, CSC inhib)
CC(=O)NC(c1ccccc1)c1cc([N+](=O)[O-])c2cccnc2c1O (stereo not drawn)	Mdm2-MdmX inh 63.3, CSC inhib 119.7 | Mdm2-MdmX conf 67.0 | Full FLuc ctr 49.6
O=C(NC(Cc1c[nH]c2ccccc12)C(=O)Nc1ccc(OC(F)(F)F)cc1)c1cccs1 (stereo not drawn)	Mdm2-MdmX inh 93.0 | Mdm2-MdmX conf 93.5 | Full FLuc ctr inactive
